This is an account of results in ChEMBL document CHEMBL1137922, “Synthesis and activity of novel analogs of hemiasterlin as inhibitors of tubulin polymerization: modification of the A segment” (Bioorg Med Chem Lett, 2004).

Active and inactive are the calls of the source. The calls are words filed in the database; no cut-off is given here.

Assay [1] relates to KB. The experiment in a line: Concentration required to kill human epidermoid KBV1 cell lines containing very high levels of P-glycoprotein after 3 days of continuous exposure. Format: functional, cell-based. The settings on record: 72 h. In outline: (§1)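 KB-3-1, KB85 and KBV1 cells were plated at densities set to reach 60–90% confluence at analysis. Compounds were serially diluted in medium as 2× stocks and added in duplicate. After 3 days of incubation, cell survival was read by SRB assay and reported as IC50.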

The species entered for assay [2] is Bos taurus. The experiment in a line: Percent inhibition of bovine microtubule-assisted protein (MAP) rich tubulin polymerisation at concentration of 0.3 uM; (result for 2). Format: functional. In outline: (§2)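 Bovine MAP-rich tubulin (final 1.5 mg/mL) was prepared in cold PEM buffer (80 mM NaPIPES pH 6.9, 1 mM MgCl2, 1 mM EGTA) with 1 mM GTP and spun at 12,000g for 10 min at 4 C. It was added to duplicate compound wells (final 0.3 µM); controls held 0.3% DMSO. A340 was read every minute for 60 min at 24 C.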

The test system of assay [3] is Mus musculus. Put plainly: Minimum effective dose against Lox melanoma human xenograft models in athymic mice. Format: functional. The procedure, abridged: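 Lox melanoma cells (1.5–7 × 10^6) were injected sc into athymic mice. At 80–100 mg tumour mass, animals were randomised into groups of 5 or 10 and dosed iv in saline. Tumour length and width were measured weekly, with mass = (L·W²)/2. Relative tumour growth and %T/C were calculated.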
(In general: A xenograft is tissue or cells of one species grown in another, often human tumour cells in immunodeficient mice.)

For assay [4], the system named is Mus musculus. The experiment in a line: Minimum tolerated dose against Lox melanoma human xenograft models in athymic mice. It is filed as functional.
Assay [5] is filed under the species Mus musculus. Put plainly: Effect at 4 mpk against DLD1 cell line expressing P-glycoprotein transporter in athymic mice; Active. Format: functional, organism-based. Conditions: DLD-1.
Assay [6] has as its system KB 3-1. The experiment in a line: Concentration required to kill human epidermoid KB-3-1 cell lines containing very low levels of P-glycoprotein after 3 days of continuous exposure. Format: functional, cell-based. The settings on record: KB 3-1, 72 h. In outline: as §1
For assay [7], the species on record is Bos taurus. The experiment in a line: Percent inhibition of bovine microtubule-assisted protein (MAP) rich tubulin polymerisation at concentration of 0.3 uM. It is filed as functional. The procedure, abridged:
as §2

In assay [8] the test system is KB85 (Homo sapiens). Put plainly: Concentration required to kill human epidermoid KB85 cell lines containing moderate levels of P-glycoprotein after 3 days of continuous exposure. Conditions: KB85, 72 h.
For assay [9], the species on record is Mus musculus. The experiment in a line: Effect at 1.6 mpk against DLD1 cell line expressing P-glycoprotein transporter in athymic mice; Active. It is filed as functional, organism-based. The settings on record: DLD-1.
Assay [10] is filed under the species Mus musculus. The experiment in a line: Effect at 1.6 mpk against MX1W cell line expressing P-glycoprotein transporter in athymic mice; Active. It is filed as functional, organism-based.
For assay [11], the species on record is Mus musculus. Put plainly: Effect at 1.6 mpk against HCT-15 cell line expressing P-glycoprotein transporter in athymic mice; Active. It is filed as functional, organism-based.
Assay [12] is filed under the species Mus musculus. Put plainly: Effect at 1.5 mpk against DLD1 cell line expressing P-glycoprotein transporter in athymic mice; Active. Conditions: DLD-1. Format: functional, organism-based.
Assay [13] is filed under the species Mus musculus. The experiment in a line: Effect at 1.5 mpk against MX1W cell line expressing P-glycoprotein transporter in athymic mice; Active. It is filed as functional, organism-based.
For assay [14], the species on record is Mus musculus. Put plainly: Effect at 1.5 mpk against HCT-15 cell line expressing P-glycoprotein transporter in athymic mice; Active. It is filed as functional, organism-based.
The species entered for assay [15] is Mus musculus. Put plainly: Effect at 3 mpk against MX1W cell line expressing P-glycoprotein transporter in athymic mice; Active. Format: functional, organism-based.
For assay [16], the species on record is Mus musculus. Put plainly: Effect at 3 mpk against HCT-15 cell line expressing P-glycoprotein transporter in athymic mice; inactive. It is filed as functional, organism-based.
The species named for assay [17] is Mus musculus. The experiment in a line: Effect at 2 mpk against DLD1 cell line expressing P-glycoprotein transporter in athymic mice; Active. It is filed as functional, organism-based. Conditions: DLD-1.
The species named for assay [18] is Mus musculus. The experiment in a line: Effect at 2 mpk against MX1W cell line expressing P-glycoprotein transporter in athymic mice; Active. It is filed as functional, organism-based.
The species named for assay [19] is Mus musculus. Put plainly: Effect at 2 mpk against HCT-15 cell line expressing P-glycoprotein transporter in athymic mice; Active. Format: functional, organism-based.

In general, IC50 refers to the point on the concentration scale where inhibition reaches its midpoint. As usually defined, the Inhibition is the relative decrease from the control value, in per cent. Consider `CN[C@H](C(=O)N[C@H](C(=O)N(C)[C@H](/C=C(\C)C(=O)O)C(C)C)C(C)(C)C)C(C)(C)c1cccc(Br)c1`, for which the figures for the IC50 in [1], in assay [6] and in [8] were 148 nM, 1.8 nM and 4.1 nM, respectively. Further, the Inhibition in assay [2] is on record as 84%; in assay [7] it was 90%. This molecule also registered an MED in assay [3] of 1 mpk. Moreover, the MTD in assay [4] was found to be 4 mpk. For the same molecule, in [5], the Effect entry is “Active”.
Turning to `CN[C@H](C(=O)N[C@H](C(=O)N(C)[C@H](/C=C(\C)C(=O)O)C(C)C)C(C)(C)C)C(C)(C)c1cccc(C(C)=O)c1`, the IC50 in assay [1] is 370 nM; in assay [6], 1.9 nM; in [8], 5.8 nM. Besides, the results for the Inhibition in assay [2] and in assay [7] were 87% and 93%, respectively.
Consider `CN[C@H](C(=O)N[C@H](C(=O)N(C)[C@H](/C=C(\C)C(=O)O)C(C)C)C(C)(C)C)C(C)(C)c1ccccc1` [TALTOBULIN], for which the IC50 in [1] worked out at 81 nM; in assay [6], 1 nM; in assay [8] it was 2.4 nM. Also, the Effect result in assay [9], in assay [10] and in assay [11] was “Active” each time. Besides, the Inhibition in assay [7] turned out to be 91%.
On to `CN[C@@H](C(=O)N[C@H](C(=O)N(C)[C@H](/C=C(\C)C(=O)O)C(C)C)C(C)(C)C)C(C)(C)c1cccc(C)c1`, for which the IC50 in assay [1] is 446 nM; in assay [6] it was 7.9 nM; in [8], 19.9 nM. In addition, the Inhibition is recorded as 89% in [2] and 88% in [7].
For `CN[C@H](C(=O)N[C@H](C(=O)N(C)[C@H](/C=C(\C)C(=O)O)C(C)C)C(C)(C)C)C(C)(C)c1ccc(C)cc1` the same measures were 55 nM, 1.5 nM, 2.6 nM, 94% and 95%.
For `CN[C@H](C(=O)N[C@H](C(=O)N(C)[C@H](/C=C(\C)C(=O)O)C(C)C)C(C)(C)C)C(C)(C)c1cccc(F)c1` the same measures were 77 nM, 1 nM, 1.8 nM, 93% and 103%.
Turning to `CN[C@H](C(=O)N[C@H](C(=O)N(C)[C@H](/C=C(\C)C(=O)O)C(C)C)C(C)(C)C)C(C)(C)c1cccs1`, the IC50 in [1] was 162 nM; in assay [6], 2 nM; in [8], 3.9 nM. In addition, the Inhibition is given as 88% in [2] and 92% in assay [7]. This molecule returned an MED in assay [3] of 1 mpk. For the same molecule, in assay [4], the MTD is listed as >5 mpk.
With `CCOC(=O)/C(C)=C/[C@H](C(C)C)N(C)C(=O)[C@@H](NC(=O)[C@H](NC)C(C)(C)c1cccc(C)c1)C(C)(C)C`, the figures for the IC50 in [1], in assay [6] and in assay [8] were 3000 nM, 263 nM and 1700 nM, respectively. For the same molecule, the Inhibition in assay [2] came to 94%; in assay [7] it was 26%.
On the same counts, the results for `CCc1cccc(C(C)(C)[C@H](NC)C(=O)N[C@H](C(=O)N(C)[C@H](/C=C(\C)C(=O)O)C(C)C)C(C)(C)C)c1` are 62 nM, 0.79 nM, 1.8 nM, 90% and 88%.
Consider `CN[C@@H](C(=O)N[C@H](C(=O)N(C)[C@H](/C=C(\C)C(=O)O)C(C)C)C(C)(C)C)C(C)(C)c1ccc(C)cc1`, for which the IC50 in assay [1] came to 1070 nM; in [6], 17 nM; in assay [8] it was 27.5 nM. Also, the Inhibition is 94% in [2] and 95% in [7].
On the same counts, the results for `CN[C@H](C(=O)N[C@H](C(=O)N(C)[C@H](/C=C(\C)C(=O)O)C(C)C)C(C)(C)C)C(C)(C)c1ccsc1` are 724 nM, 2.1 nM, 6.6 nM, 96% and 88%.
For `CN[C@H](C(=O)N[C@H](C(=O)N(C)[C@H](/C=C(\C)C(=O)O)C(C)C)C(C)(C)C)C(C)(C)c1ccc(Cl)cc1` the same measures were 53 nM, 0.56 nM, 1.7 nM, 96% and 95%.
On the same counts, the results for `C=Cc1cccc(C(C)(C)[C@H](NC)C(=O)N[C@H](C(=O)N(C)[C@H](/C=C(\C)C(=O)O)C(C)C)C(C)(C)C)c1` are 130 nM, 0.86 nM, 2 nM, 90% and 88%.
In the case of `CN[C@H](C(=O)N[C@H](C(=O)N(C)[C@H](/C=C(\C)C(=O)O)C(C)C)C(C)(C)C)C(C)(C)c1cc(C(F)(F)F)cc(C(F)(F)F)c1`, the IC50 turned out to be 457 nM in assay [1], 17 nM in [6] and 19 nM in [8]. For the same molecule, the values for the Inhibition in [2] and in assay [7] were 93% and 60%, respectively.
As to `CN[C@H](C(=O)N[C@H](C(=O)N(C)[C@H](/C=C(\C)C(=O)O)C(C)C)C(C)(C)C)C(C)(C)c1cccc(C)c1`, the IC50 is 19 nM in assay [1], 0.23 nM in assay [6] and 0.65 nM in assay [8]. Besides, the Inhibition is reported as 89% in assay [2] and 90% in assay [7]. Also, in [3], the MED was <0.1 mpk. The molecule further displayed an MTD in assay [4] of 1.5 mpk. Also, the Effect entry in assay [12], in assay [13] and in [14] was “Active” each time.
On to `CCOC(=O)/C(C)=C/[C@H](C(C)C)N(C)C(=O)[C@@H](NC(=O)[C@@H](NC)C(C)(C)c1cccc(C)c1)C(C)(C)C`, for which the values for the IC50 in assay [1], in [6] and in assay [8] were 2410 nM, 21.9 nM and 525 nM, respectively. In addition, the Inhibition in assay [2] is 94%; in assay [7], 58%.
Regarding `CN[C@H](C(=O)N[C@H](C(=O)N(C)[C@H](/C=C(\C)C(=O)O)C(C)C)C(C)(C)C)C(C)(C)c1cc(C)cc(C)c1`, the results for the IC50 in assay [1], in assay [6] and in assay [8] were 44 nM, 0.55 nM and 1.23 nM, respectively. Besides, the results for the Inhibition in assay [2] and in [7] were 88% and 85%, respectively.
`CN[C@H](C(=O)N[C@H](C(=O)N(C)[C@H](/C=C(\C)C(=O)O)C(C)C)C(C)(C)C)C(C)(C)c1cccc(Cl)c1`: the IC50 in assay [1] was 91 nM; in [6], 1.14 nM; in assay [8], 3.2 nM. Also, the Inhibition in assay [2] was determined as 88%; in [7], 91%. The same molecule showed an MED in assay [3] of 0.3 mpk. Moreover, in assay [4], the MTD is listed as 3 mpk. In addition, the Effect result in assay [15] was “Active”. The Effect result in [16] was “inactive”.
For the molecule `CCOC(=O)/C(C)=C/[C@H](C(C)C)N(C)C(=O)[C@@H](NC(=O)[C@@H](NC)C(C)(C)c1ccc(C)c(C)c1)C(C)(C)C`, the figures for the IC50 in assay [1], in assay [6] and in [8] were 191 nM, 9.1 nM and 24 nM, respectively. For the same molecule, the Inhibition is 92% in assay [2] and 49% in assay [7]. Further, the MED in assay [3] is given as 0.5 mpk. Besides, in assay [4], the MTD was >2 mpk. For the same molecule, the Effect entry in assay [17], in assay [18] and in assay [19] was “Active” each time.
With `CN[C@H](C(=O)N[C@H](C(=O)N(C)[C@H](/C=C(\C)C(=O)O)C(C)C)C(C)(C)C)C(C)(C)c1cccc(C(F)(F)F)c1`, the IC50 is 42.7 nM in [1], 0.65 nM in assay [6] and 1.7 nM in [8]. Further, the Inhibition was found to be 96% in [2] and 98% in assay [7]. In assay [3], this molecule returned an MED of 1 mpk. Besides, the MTD in assay [4] is given as >5 mpk.
Regarding `CN[C@H](C(=O)N[C@H](C(=O)N(C)[C@H](/C=C(\C)C(=O)O)C(C)C)C(C)(C)C)C(C)(C)c1cccc(-c2ccccc2)c1`, the IC50 was 149 nM in assay [1], 1.9 nM in assay [6] and 5.4 nM in assay [8]. Also, the Inhibition was 84% in assay [2] and 86% in assay [7].
For `CN[C@H](C(=O)N[C@H](C(=O)N(C)[C@H](/C=C(\C)C(=O)O)C(C)C)C(C)(C)C)C(C)(C)c1cc(F)cc(F)c1` the same measures were 457 nM, 6.2 nM, 16.2 nM, 84% and 90%.
